# Measured values reported in ChEMBL document CHEMBL5136969, “A niclosamide-tobramycin hybrid adjuvant potentiates cefiderocol against P. aeruginosa” (2021).
# Legend:
# [1] = system: Pseudomonas aeruginosa; experiment: Potentiation of ciprofloxacin-induced antibiotic activity against Pseudomonas aeruginosa PAO1 assessed as MIC fold reduction at 8 ug/ml after 18 hrs by microbroth dilution method; assay type: functional; details: dose 8 µg/ml
# How it was run: (§1)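 Adjuvant held at a fixed 8 μg/mL while the antibiotic was 2-fold serially diluted in Mueller-Hinton broth (MHB), per CLSI microbroth dilution. Overnight cultures were adjusted in saline to 0.5 McFarland, then diluted 1:50 in MHB to about 5 × 10^5 CFU/mL final, and incubated 18 h at 37 °C. MIC was the lowest concentration with no visible turbidity, confirmed at 590 nm. Fold potentiation = MIC alone / MIC with adjuvant.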
# [2] = system: Pseudomonas aeruginosa; experiment: Potentiation of vancomycin-induced antibiotic activity against Pseudomonas aeruginosa PAO1 assessed as MIC fold reduction at 8 ug/ml after 18 hrs by microbroth dilution method; assay type: functional; details: dose 8 µg/ml
# [3] = system: Escherichia coli; experiment: Potentiation of niclosamide-induced antibiotic activity against Escherichia coli ATCC 25922 assessed as MIC fold reduction at 8 ug/ml after 18 hrs by microbroth dilution method; assay type: functional; details: dose 8 µg/ml
# [4] = system: Escherichia coli; experiment: Potentiation of cefotaxime-induced antibiotic activity against Escherichia coli ATCC 25922 assessed as MIC fold reduction at 8 ug/ml after 18 hrs by microbroth dilution method; assay type: functional; details: dose 8 µg/ml
# How it was run: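 Initial screen in MHB using a fixed 8 μg mL−1 of adjuvant combined with each antibiotic under 2-fold dilution. Broth microdilution used about 5 × 10^5 CFU/mL at 37 °C for 18 h, with visible turbidity read and confirmed at 590 nm. Fold-potentiation = antibiotic MIC alone ÷ antibiotic MIC with adjuvant.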
# [5] = system: Pseudomonas aeruginosa; experiment: Potentiation of ceftazidime-induced antibiotic activity against Pseudomonas aeruginosa PAO1 assessed as MIC fold reduction at 8 ug/ml after 18 hrs by microbroth dilution method; assay type: functional; details: dose 8 µg/ml; how it was run: as §1
# [6] = system: Acinetobacter baumannii; experiment: Potentiation of linezolid-induced antibiotic activity against Acinetobacter baumannii ATCC 17978 assessed as MIC fold reduction at 8 ug/ml after 18 hrs by microbroth dilution method; assay type: functional; details: dose 8 µg/ml; how it was run: as §1
# [7] = system: Acinetobacter baumannii; experiment: Potentiation of cindamycin-induced antibiotic activity against Acinetobacter baumannii ATCC 17978 assessed as MIC fold reduction at 8 ug/ml after 18 hrs by microbroth dilution method; assay type: functional; details: dose 8 µg/ml; how it was run: as §1
# [8] = system: Acinetobacter baumannii; experiment: Potentiation of cotrimoxazole-induced antibiotic activity against Acinetobacter baumannii ATCC 17978 assessed as MIC fold reduction at 8 ug/ml after 18 hrs by microbroth dilution method; assay type: functional; details: dose 8 µg/ml; how it was run: as §1
# [9] = system: Acinetobacter baumannii; experiment: Antibacterial activity against Acinetobacter baumannii ATCC 17978 assessed as reduction in bacterial growth after 18 hrs by microbroth dilution method; assay type: functional
# How it was run: (§2)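 CLSI microbroth dilution in MHB. Overnight cultures were adjusted to 0.5 McFarland in saline, diluted 1:50, and inoculated at about 5 × 10^5 CFU/mL. Agents were 2-fold serially diluted and incubated 18 h at 37 °C. MIC is the lowest concentration without visible turbidity, confirmed by absorbance at 590 nm. Medium with and without cells served as controls.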
# [10] = system: Pseudomonas aeruginosa; experiment: Antibacterial activity against colistin-resistant clinical isolate Pseudomonas aeruginosa PA91433 assessed as reduction in bacterial growth after 18 hrs by microbroth dilution method; assay type: functional
# How it was run: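 Broth microdilution per CLSI in Mueller-Hinton broth (MHB). Overnight cultures were adjusted to 0.5 McFarland in saline, diluted 1:50 in MHB, and added at about 5 × 10^5 CFU/mL final to equal volumes of 2-fold serial dilutions of agent. Incubation was 18 h at 37 °C. MIC was the lowest concentration with no visible turbidity, confirmed by absorbance at 590 nm.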
# [11] = system: Pseudomonas aeruginosa; experiment: Antibacterial activity against MDR clinical isolate Pseudomonas aeruginosa PA108590 assessed as reduction in bacterial growth after 18 hrs in presence of cefiderocol by microbroth dilution method; assay type: functional
# How it was run: (§3)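 Checkerboard in MHB. Cefiderocol was 2-fold serially diluted along one axis and the adjuvant along the other. Inoculum was prepared from 0.5 McFarland saline suspensions diluted 1:50 in MHB, giving about 5 × 10^5 CFU/mL final. Plates ran 18 h at 37 °C, with turbidity confirmed at 590 nm. FIC = combination MIC ÷ MIC alone for each agent, and FIC index = sum of both. Interpretation: ≤0.5 synergy, >0.5–4 additive, >4 antagonism.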
# [12] = system: Pseudomonas aeruginosa; experiment: Antibacterial activity against colistin-resistant clinical isolate Pseudomonas aeruginosa PA114228 assessed as reduction in bacterial growth after 18 hrs in presence of cefiderocol by microbroth dilution method; assay type: functional
# How it was run: (§4)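 Checkerboard in MHB (iron-replete, not iron-depleted CAMHB). Cefiderocol was 2-fold serially diluted along one axis and the adjuvant along the other. Inoculum was 0.5 McFarland diluted 1:50, about 5 × 10^5 CFU/mL final. Incubation was 18 h at 37 °C, with turbidity read visually and confirmed at 590 nm. FIC was the MIC in combination over the MIC alone for each agent, and the FIC index was their sum. Cut-offs were ≤0.5 synergy, >0.5–4 additive, >4 antagonism.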
# [13] = system: Pseudomonas aeruginosa; experiment: Antibacterial activity against MDR clinical isolate Pseudomonas aeruginosa PA262 assessed as potentiation of cefiderocol antibacterial activity by measuring FIC index after 18 hrs by microbroth dilution method; assay type: functional; how it was run: as §3
# [14] = system: Pseudomonas aeruginosa; experiment: Antibacterial activity against MDR clinical isolate Pseudomonas aeruginosa PA86052 assessed as potentiation of cefiderocol antibacterial activity by measuring FIC index after 18 hrs by microbroth dilution method; assay type: functional; how it was run: as §4
# [15] = system: Pseudomonas aeruginosa; experiment: Antibacterial activity against MDR clinical isolate Pseudomonas aeruginosa PA109084 assessed as potentiation of cefiderocol antibacterial activity by measuring FIC index after 18 hrs by microbroth dilution method; assay type: functional; how it was run: as §3
# [16] = system: Acinetobacter baumannii; experiment: Antibacterial activity against Acinetobacter baumannii AB92247 assessed as reduction in bacterial growth after 18 hrs in presence of cefiderocol by microbroth dilution method; assay type: functional
# How it was run: (§5)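 Checkerboard in Mueller-Hinton broth: cefiderocol 2-fold diluted on one axis, adjuvant 2-fold on the other. Overnight cultures were adjusted to 0.5 McFarland in saline, diluted 1:50 in MHB, and inoculated at about 5 × 10^5 CFU/mL. Incubation was 18 h at 37 °C. Turbidity was read visually and confirmed at 590 nm. FIC index = FIC of antibiotic + FIC of adjuvant; ≤0.5 synergy, >4 antagonism.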
# [17] = system: Klebsiella pneumoniae; experiment: Antibacterial activity against Klebsiella pneumoniae KP113250 assessed as reduction in bacterial growth after 18 hrs by microbroth dilution method; assay type: functional; how it was run: as §2
# [18] = system: Klebsiella pneumoniae; experiment: Antibacterial activity against Klebsiella pneumoniae KP116381 assessed as reduction in bacterial growth after 18 hrs by microbroth dilution method; assay type: functional
# How it was run: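 CLSI broth microdilution. Overnight cultures were adjusted in saline to 0.5 McFarland, diluted 1:50 in Mueller-Hinton broth (MHB), and inoculated at about 5 × 10^5 CFU/mL. Agents were 2-fold serially diluted in MHB, mixed 1:1 with inoculum, and held at 37 °C for 18 h. MIC was the lowest concentration with no visible turbidity, confirmed at 590 nm.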
# [19] = system: Escherichia coli; experiment: Antibacterial activity against Escherichia coli ATCC 25922 assessed as potentiation of cefiderocol antibacterial activity by measuring FIC after 18 hrs by microbroth dilution method; assay type: functional; how it was run: as §5
# [20] = system: Enterobacter cloacae; experiment: Antibacterial activity against Enterobacter cloacae 118564 assessed as potentiation of cefiderocol antibacterial activity by measuring FIC after 18 hrs by microbroth dilution method; assay type: functional; how it was run: as §5
# [21] = system: Pseudomonas aeruginosa; experiment: Potentiation of cefiderocol-induced antibiotic activity against MDR clinical isolate Pseudomonas aeruginosa PA259 assessed as MIC fold reduction at 8 ug/ml after 18 hrs by microbroth dilution method; details: dose 8 µg/ml
smiles,measurement,setting,value
NC[C@H]1O[C@H](O[C@H]2[C@H](OCCCCc3cn(-c4ccc(NC(=O)c5cc(Cl)ccc5O)cc4)nn3)[C@@H](O[C@H]3O[C@H](CO)[C@@H](O)[C@H](N)[C@H]3O)[C@H](N)C[C@@H]2N)[C@H](N)C[C@@H]1O,fold change (FC),[1],4
same,fold change (FC),[2],4
same,fold change (FC),[3],4
same,fold change (FC),[4],4
same,fold change (FC),[5],4
same,fold change (FC),[6],4
same,fold change (FC),[7],4
same,fold change (FC),[8],4
same,MIC,[9],> 128 µg/mL
same,MIC,[10],> 128 µg/mL
same,MIC,[11],4 µg/mL
same,MIC,[12],16 µg/mL
same,FIC,[13],0.25
same,FIC,[14],1
same,FIC,[15],0.004
same,MIC,[16],8 µg/mL
same,MIC,[17],> 128 µg/mL
same,MIC,[18],> 128 µg/mL
same,FIC,[19],0.5
same,FIC,[20],1
same,fold change (FC),[21],32
